# Experimental data taken from ChEMBL document CHEMBL1123566, “Synthesis and cardiac electrophysiological activity of 2- and 3-[(substituted phenyl)alkyl]quinuclidines. Structure-activity relationships” (1987).
# Several values for one entry are separate records, joined by “and”; a condition that tells them apart may be missing. Identical values can stand only once.
# Tests used:
# Canis familiaris [1] = species: Canis familiaris; assay: In vitro electrophysiological evaluation in canine cardiac Purkinje fibres reported as percent change Vmax at 10 uM at concentration range of 1-100 uM; Minimal (<10% decrease or increase in V max).; assay type: functional; conditions: Canis lupus familiaris, Purkinje fiber
# Outline: (§1)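 Canine cardiac Purkinje fibres, intracellular microelectrode recording, paced at a basic cycle length of 1 s. APD95 and Vmax read simultaneously. Compound: 10 mM stock in deionized water, diluted into Tyrode's solution, tested over the stated concentration range. Each fibre used once as its own control. Result is % change from control, given at 10 µM or as the maximum with its concentration. M = <10% decrease or an increase in Vmax.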
# Canis familiaris [2] = assay: Conduction time was determined by intraduodenal administration of two doses of 24 mg/kg (high dose) of compound in anesthetized dogs. Value was reported for experiment 2; assay type: functional, Canis lupus familiaris
# Outline: (§2)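 Anesthetized dogs; compound given intraduodenally, generally as two doses, the second a cumulative (high) dose. LV functional refractory period and conduction time measured 15, 30 and 45 min after dosing; heart rate and blood pressure measured during nonpacing intervals. Values are % change from control, given per individual animal. Active if FRP or CT prolonged by ≥12%.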
# Canis familiaris [3] = assay: Left ventricular refractory period was determined by intraduodenal administration of two doses of 24 mg/kg (high dose) of compound in anesthetized dogs. Value was reported for experiment 2; assay type: functional, Canis lupus familiaris, Cardiac ventricle
# Canis familiaris [4] = assay: Conduction time was determined by intraduodenal administration of two doses of 10 mg/kg (low dose) of compound in anesthetized dogs. Value was reported for experiment 2; assay type: functional, Canis lupus familiaris; outline: as §2
# Canis familiaris [5] = assay: Heart rate was determined by intraduodenal administration of two dosages of 24 mg/kg of compound in anesthetized dogs. Value was reported for experiment 2; assay type: functional, Canis lupus familiaris; outline: as §2
# Canis familiaris [6] = assay: Heart rate was determined by intraduodenal administration of two doses of 10 mg/kg (low dose) of compound in anesthetized dogs. Value was reported for experiment 1; assay type: functional, Canis lupus familiaris; outline: as §2
# Canis familiaris [7] = species: Canis familiaris; assay: In vitro electrophysiological evaluation in canine cardiac ventricular muscle reported as maximum % change for functional refractory period (FRP) at 0.1-100 uM concentration range; concentration at which it occurred is 100 uM.; design: species or system Canis lupus familiaris, Muscle tissue
# Outline: (§3)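 Canine right ventricle and papillary muscle strips in oxygenated Tyrode's solution, fitted with stimulating and recording electrodes. The extra-stimulus conduction-interval method was adapted for in vitro use. FRP and CT were read from a conduction-interval curve before and after various compound concentrations, and expressed as percent change from control. Compounds were taken from 10 mM deionized-water stock into Tyrode's. Each strip was used once as its own control.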
# Canis familiaris [8] = assay: Heart rate was determined by intraduodenal administration of two dosages of 10 mg/kg of compound in anesthetized dogs. Value was reported for experiment 2; assay type: functional, Canis lupus familiaris; outline: as §2
# Canis familiaris [9] = assay: Heart rate was determined by intraduodenal administration of two dosages of 30 mg/kg of compound in anesthetized dogs. Value was reported for experiment 1; assay type: functional, Canis lupus familiaris; outline: as §2
# Canis familiaris [10] = species: Canis familiaris; assay: In vitro electrophysiological evaluation in canine cardiac Purkinje fibres reported as maximum percent change Vmax concentration range of 1-100 uM; Minimal (<10% decrease or increase in V max).; assay type: functional; conditions: Canis lupus familiaris; Purkinje fiber; outline: as §1
# Canis familiaris [11] = assay: Mean arterial blood pressure was determined by intraduodenal administration of two dosages of 30 mg/kg of compound in anesthetized dogs. Value was reported for experiment 1; assay type: functional, Canis lupus familiaris
# Outline: (§4)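 Anesthetized dogs received two intraduodenal doses, the second cumulative (low dose/high dose). Left ventricular FRP and CT were measured 15, 30 and 45 min after dosing. Heart rate and mean blood pressure were taken during nonpacing intervals. Values are percent change from control. The vehicle was 5% dextrose in water/tragacanth. Activity was defined as ≥12% prolongation of FRP or CT.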
# Canis familiaris [12] = species: Canis familiaris; assay: (§5) In vitro electrophysiological evaluation in canine cardiac occurred is 100 uM; assay type: functional; conditions: Canis lupus familiaris; Heart
# Canis familiaris [13] = assay: Mean arterial blood pressure was determined by intraduodenal administration of two dosages of 10 mg/kg of compound in anesthetized dogs. Value was reported for experiment 2; assay type: functional, Canis lupus familiaris; outline: as §4
# Canis familiaris [14] = species: Canis familiaris; assay: In vitro electrophysiological evaluation in canine cardiac ventricular muscle reported as % change for the functional refractory period (FRP) at 10 uM at concentration range of 0.1-100 uM; design: species or system Canis lupus familiaris, Muscle tissue; outline: as §3
# Canis familiaris [15] = assay: Mean arterial blood pressure was determined by intraduodenal administration of two dosages of 10 mg/kg of compound in anesthetized dogs. Value was reported for experiment 1; assay type: functional, Canis lupus familiaris; outline: as §4
# Canis familiaris [16] = assay: Conduction time was determined by intraduodenal administration of two doses of 10 mg/kg (low dose) of compound in anesthetized dogs. Value was reported for experiment 1; assay type: functional, Canis lupus familiaris; outline: as §2
# Canis familiaris [17] = species: Canis familiaris; assay: (§6) In vitro electrophysiological activity in canine cardiac occurred is 10 uM; assay type: functional, Canis lupus familiaris, Heart
# Canis familiaris [18] = species: Canis familiaris; assay: In vitro electrophysiological evaluation in canine cardiac Purkinje fibres reported as % change for action potential duration at a concentration of 10 uM; assay type: functional, Canis lupus familiaris, Purkinje fiber; outline: as §1
# Canis familiaris [19] = assay: Left ventricular refractory period was determined by intraduodenal administration of two doses of 10 mg/kg (low dose) of compound in anesthetized dogs. Value was reported for experiment 1; assay type: functional, Canis lupus familiaris, Cardiac ventricle
# Canis familiaris [20] = species: Canis familiaris; assay: In vitro electrophysiological evaluation in canine cardiac ventricular muscle reported as % change for conduction time(CT) at 10 uM at 0.1-100 uM concentration range; Minimal (<10% decrease or increase in CT).; assay type: functional, Canis lupus familiaris, Muscle tissue
# Canis familiaris [21] = species: Canis familiaris; assay: as §6; assay type: functional, Canis lupus familiaris, Heart; remark: listed apart in the source
# Canis familiaris [22] = species: Canis familiaris; assay: In vitro electrophysiological evaluation in canine cardiac Purkinje fibres reported as % change for action potential duration at 1-100 uM concentration range; assay type: functional, Canis lupus familiaris, Purkinje fiber; outline: as §1
# Canis familiaris [23] = species: Canis familiaris; assay: (§7) In vitro electrophysiological activity in canine cardiac occurred is 100 uM; assay type: functional, Canis lupus familiaris, Heart
# Canis familiaris [24] = assay: Left ventricular refractory period was determined by intraduodenal administration two doses of 30 mg/kg (high dose) of compound in anesthetized dogs. Value was reported for experiment 1; assay type: functional, Canis lupus familiaris, Cardiac ventricle
# Canis familiaris [25] = species: Canis familiaris; assay: In vitro electrophysiological evaluation in canine cardiac ventricular muscle reported as maximum % change for conduction time(CT) at 0.1-100 uM concentration range; Minimal (<10% decrease or increase in CT).; assay type: functional, Canis lupus familiaris, Muscle tissue; outline: as §3
# Canis familiaris [26] = assay: Conduction time was determined by intraduodenal administration of two doses of 30 mg/kg (high dose) of compound in anesthetized dogs. Value was reported for experiment 1; assay type: functional, Canis lupus familiaris; outline: as §2
# Canis familiaris [27] = assay: Mean arterial blood pressure was determined by intraduodenal administration of two dosages of 24 mg/kg of compound in anesthetized dogs. Value was reported for experiment 2; assay type: functional, Canis lupus familiaris
# Canis familiaris [28] = species: Canis familiaris; assay: In vitro electrophysiological evaluation in canine cardiac Purkinje fibres reported as percent change Vmax at 10 uM at concentration range of 1-100 uM.; assay type: functional; conditions: Canis lupus familiaris, Purkinje fiber; outline: as §1
# Canis familiaris [29] = assay: Left ventricular refractory period was determined by intraduodenal administration of two doses of 10 mg/kg (low dose) of compound in anesthetized dogs. Value was reported for experiment 2; assay type: functional, Canis lupus familiaris, Cardiac ventricle
# Canis familiaris [30] = species: Canis familiaris; assay: In vitro electrophysiological evaluation in canine cardiac ventricular muscle reported as maximum % change for functional refractory period (FRP) at 0.1-100 uM concentration range; concentration at which it occurred is 10 uM; design: species or system Canis lupus familiaris, Muscle tissue; outline: as §3
# Canis familiaris [31] = species: Canis familiaris; assay: In vitro electrophysiological evaluation in canine cardiac ventricular muscle reported as maximum % change for functional refractory period (FRP) at 0.1-100 uM concentration range; concentration at which it occurred is 1 uM; design: species or system Canis lupus familiaris, Muscle tissue; outline: as §3
# Canis familiaris [32] = species: Canis familiaris; assay: In vitro electrophysiological evaluation in canine cardiac Purkinje fibres reported as % change for action potential duration at 10 uM at 1-100 uM concentration range; assay type: functional, Canis lupus familiaris, Purkinje fiber; outline: as §1
# Canis familiaris [33] = species: Canis familiaris; assay: as §7; assay type: functional, Canis lupus familiaris, Heart; remark: listed apart in the source
# Canis familiaris [34] = species: Canis familiaris; assay: In vitro electrophysiological evaluation in canine cardiac Purkinje fibres reported as percent change Vmax at 10 uM at concentration range of 0.1-100 uM; Minimal (<10% decrease or increase in V max).; assay type: functional, organism-based; conditions: Canis lupus familiaris, Purkinje fiber; outline: as §1
# Canis familiaris [35] = species: Canis familiaris; assay: In vitro electrophysiological evaluation in canine cardiac ventricular muscle reported as maximum % change for functional refractory period (FRP) at 0.1-100 uM concentration range; concentration at which it occurred is 100 uM; design: species or system Canis lupus familiaris, Muscle tissue; outline: as §3
# Canis familiaris [36] = species: Canis familiaris; assay: In vitro electrophysiological evaluation in canine cardiac ventricular muscle reported as maximum % change for conduction time(CT) at 0.1-100 uM concentration range; concentration at which it occurred is 100 uM; assay type: functional, Canis lupus familiaris, Muscle tissue; outline: as §3
# Canis familiaris [37] = species: Canis familiaris; assay: as §5; assay type: functional; conditions: Canis lupus familiaris; Heart; remark: listed apart in the source
structure (smiles),measurement,setting,value
Cl.O=C(CCC1C(=O)C2CCN1CC2)c1ccc([N+](=O)[O-])cc1 (centres undefined),Vmax,Canis familiaris [1],< 10%
same,CT,Canis familiaris [2],11%
same,LV FRP,Canis familiaris [3],19%
same,CT,Canis familiaris [4],6%
same,HR,Canis familiaris [5],-40%
same,HR,Canis familiaris [6],-23%
same,FRP,Canis familiaris [7],25% and 22%
same,HR,Canis familiaris [8],-35%
same,HR,Canis familiaris [9],-31%
same,Vmax,Canis familiaris [10],< 10%
same,Mean blood pressure,Canis familiaris [11],-21%
same,Vmax,Canis familiaris [12],-23%
same,Mean blood pressure,Canis familiaris [13],-10%
same,FRP,Canis familiaris [14],15% and 17%
same,Mean blood pressure,Canis familiaris [15],-11%
same,CT,Canis familiaris [16],-1%
same,APD95,Canis familiaris [17],53%
same,APD95,Canis familiaris [18],36%
same,LV FRP,Canis familiaris [19],14%
same,CT,Canis familiaris [20],<10%
same,APD95,Canis familiaris [21],36% and 25%
same,APD95,Canis familiaris [22],53% and 25%
same,APD95,Canis familiaris [23],13% and -10%
same,LV FRP,Canis familiaris [24],15%
same,CT,Canis familiaris [25],<10%
same,CT,Canis familiaris [26],2%
same,Mean blood pressure,Canis familiaris [27],-1%
same,Vmax,Canis familiaris [28],-17%
same,LV FRP,Canis familiaris [29],16%
Cl.O=C(CCC1C(=O)C2CCN1CC2)c1ccc(Cl)c([N+](=O)[O-])c1 (centres undefined),Vmax,Canis familiaris [1],< 10%
same,FRP,Canis familiaris [30],21%
same,Vmax,Canis familiaris [12],-37% and -42%
same,FRP,Canis familiaris [31],14%
same,FRP,Canis familiaris [14],21% and 14% and 26%
same,APD95,Canis familiaris [18],4% and 3%
same,CT,Canis familiaris [20],<10%
same,APD95,Canis familiaris [23],4% and -11%
same,APD95,Canis familiaris [32],1%
same,CT,Canis familiaris [25],<10%
same,APD95,Canis familiaris [33],11%
same,Vmax,Canis familiaris [34],< 10%
same,FRP,Canis familiaris [35],44%
same,CT,Canis familiaris [36],14% and 21%
same,Vmax,Canis familiaris [37],-13%
